pIC50: −log10 of the molar value.
Columns and labels:
BRD4(1) [1] = target: T1, BRD4(1) (Homo sapiens, UniProt O60885); experiment: Thermal shift assay; format: binding
BRD4(1) [2] = target: T1, BRD4(1); experiment: Alphascreen assay against BRD4; format: biochemical
CDK6 = experiment: qRT-PCR of CDK6 mRNA in MV4-11; format: cell-based, human; conditions: MV4-11, 48 h, 1 μM, 5 μM and 10 μM vs control
Summary of the method: (§1)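 Log-phase cells seeded at 5000 per well, grown 12 h, then given a range of test compound concentrations for 48 h, in triplicate wells. RNA extracted with TRIzol; reverse transcription with iScript (25 °C 5 min, 42 °C 30 min, 85 °C 5 min). EvaGreen qPCR used gene-specific primers. Expression by 2−ΔΔCt, normalised to GAPDH; one-way ANOVA with Tukey's test.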

c-Myc [3] = experiment: Western blotting of c-Myc in MV4-11; format: cell-based, human; conditions: MV4-11, 48 h, Western blot
Summary of the method: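 MV4-11 cells treated 48 h with several compound concentrations, then lysed 30 min on ice in RIPA with PMSF and cleared at 12,000 r/min, 4 °C. Protein quantified by BCA, run on 8% SDS-PAGE, blotted to PVDF and blocked in 5% milk/TBST. Probed with anti-c-Myc (1:1000, 4 °C overnight) and HRP anti-rabbit (1:50000, 1 h), then ECL. Densitometry relative to GAPDH; ANOVA/Tukey.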

MV4-11 cells [4] = experiment: Cell cycle analysis by flow cytometry; format: cell-based, human; conditions: MV4-11, 48 h
Summary of the method: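 Cells seeded at 5 × 10^3 per well, grown 12 h, then exposed to graded test compound concentrations or DMSO for 48 h at 37 °C. Fixed overnight in 70% ethanol at 4 °C. RNase A (about 50 μg/mL final) at 37 °C for 30 min, then PI (about 65 μg/mL final) on ice in the dark for 30 min. Flow cytometry within 1 h; one-way ANOVA with Tukey's test.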

c-Myc [5] = experiment: qRT-PCR of c-Myc mRNA in MV4-11; format: cell-based, human; conditions: MV4-11, 48 h, 1 μM, 5 μM and 10 μM vs control
Summary of the method: as §1

MV4-11 cells [6] = experiment: Apoptosis analysis by flow cytometry; format: cell-based, human; conditions: MV4-11, 1 μM, 5 μM and 10 μM vs control
Summary of the method: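 Harvested cells washed in cold PBS and resuspended at 10^6/mL in 1× Annexin binding buffer. Stained with Alexa Fluor 488 Annexin V plus propidium iodide (100 μg/mL working solution) for 15 min at room temperature in the dark, then analysed by flow cytometry. Groups compared by one-way ANOVA with Tukey's test.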

`CCc1noc2cc(OC)c(NS(=O)(=O)c3ccccc3)cc12` [Compound 11d, N-(3-Ethyl-6-methoxybenzo[d]isoxazol-5-yl)benzenesulfonamide] was tested, and the “binding activity to BRD4 (TSA), in words” value (BRD4(1) [1]) was “moderate activity”.
For `CCc1noc2cc(OC)c(NS(=O)(=O)c3ccccc3OC)cc12` [Compound 11h, N-(3-Ethyl-6-methoxybenzo[d]isoxazol-5-yl)-2-methoxybenzenesulfonamide], the pIC50 (BRD4(1) [2]) was 7.03.
For `CCc1noc2cc(OC)c(NS(=O)(=O)c3cccnc3)cc12` [Compound 11z, N-(3-Ethyl-6-methoxybenzo[d]isoxazol-5-yl)pyridine-3-sulfonamide], the “binding activity to BRD4 (TSA), in words” value (BRD4(1) [1]) was “good binding activities”.
For `CCc1noc2cc(OC)c(NS(=O)(=O)c3cccs3)cc12` [Compound 11y, N-(3-Ethyl-6-methoxybenzo[d]isoxazol-5-yl)thiophene-2-sulfonamide], the “binding activity to BRD4 (TSA), in words” value (BRD4(1) [1]) was “good binding activities”.
With `CCc1noc2cc(OC)c(NS(=O)(=O)c3ccc(OC)cc3)cc12` [Compound 11r, N-(3-Ethyl-6-methoxybenzo[d]isoxazol-5-yl)-4-methoxybenzenesulfonamide] the “mRNA expression of CDK6” value (CDK6) was “decreased significantly”, the “c-Myc expression at the protein level” value (c-Myc [3]) was “remarkable dose-dependent decrease” and the “cell cycle arrest, in words” value (MV4-11 cells [4]) was “induce cell cycle arrest in G0/G1 phase in a dose-dependent manner”. The “mRNA expression of c-Myc” value (c-Myc [5]) was “decreased significantly” and the “apoptosis rate, in words” value (MV4-11 cells [6]) was “significantly increased”.
`CCc1noc2cc(OC)c(NS(=O)(=O)CC)cc12` [Compound 11a, N-(3-Ethyl-6-methoxybenzo[d]isoxazol-5-yl)ethanesulfonamide] was tested, and the “binding activity to BRD4 (TSA), in words” value (BRD4(1) [1]) was “moderate binding activity”.
